# Laboratory results reported in ChEMBL document CHEMBL1125654, “New inhibitors of human renin that contain novel replacements at the P2 site” (J Med Chem, 1991).
# How the values were obtained:
# Renin [1] = target: T1, Renin (Homo sapiens, UniProt P00797); assay: Inhibitory activity against human plasma renin; assay type: cell-free
# T1 sequence (P00797 whole entry): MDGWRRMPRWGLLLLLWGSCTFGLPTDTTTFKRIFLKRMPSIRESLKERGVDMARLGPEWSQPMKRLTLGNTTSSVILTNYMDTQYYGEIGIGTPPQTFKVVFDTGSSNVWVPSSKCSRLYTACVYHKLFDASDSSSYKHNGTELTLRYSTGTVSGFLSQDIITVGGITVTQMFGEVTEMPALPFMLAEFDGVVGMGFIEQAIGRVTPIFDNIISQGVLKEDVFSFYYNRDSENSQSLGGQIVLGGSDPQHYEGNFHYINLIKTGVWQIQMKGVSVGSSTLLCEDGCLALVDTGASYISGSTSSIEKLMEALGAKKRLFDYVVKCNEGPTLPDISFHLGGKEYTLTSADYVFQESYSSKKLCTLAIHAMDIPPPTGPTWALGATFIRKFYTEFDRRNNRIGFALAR
# Renin [2] = target: T1, Renin; assay: Inhibitory activity against monkey plasma renin.; assay type: cell-free, Cercopithecidae; details: target entry is the homologue from another species
# How it was run: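 Plasma from salt-depleted, furosemide-treated monkeys (native renin and angiotensinogen) incubated with maleate buffer (pH 6.0), PMSF and inhibitor in DMSO for 60 min at 37 °C. Plasma renin activity was 3–8 ng AI/mL per h. Percent inhibition was taken vs DMSO vehicle tubes, and IC50 from six concentrations by nonlinear regression.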
# [3] = Partition coefficient (logD7.4); details: octanol/water
SMILES,IC50 (Renin [1]),IC50 (Renin [2]),"logD ([3]; pH 7.4, logD)",logD ([3]; pH 7.4)
CCC(C)CNC(=O)C[C@H](O)C(CC(C)C)NC(=O)C(Cc1cnc[nH]1)NC(=O)C(Cc1cccc2ccccc12)Cc1cccc2ccccc12 (some centres undefined),61 nM,85 nM,,
C/N=C(\S)NCCCCC(NC(=O)C(Cc1ccccc1)NS(=O)(=O)N1CCOCC1)C(=O)NC(CC1CCCCC1)[C@H](O)C(F)(F)C(=O)N1CCOC(CCN)C1 (some centres undefined),,2.3 nM,2.93,
CC(C)(C)OC(=O)NCC#CCC(NC(=O)C(Cc1ccccc1)NS(=O)(=O)N1CCOCC1)C(=O)NC(CC1CCCCC1)[C@@H](O)CC(=O)N1CCOC(CCN)C1 (stereo in doubt; 61b),,700 nM,3.13,
CCC(C)CNC(=O)C[C@H](O)C(CC(C)C)NC(=O)C(CCCCNC(=O)NC)NC(=O)C(Cc1cccc2ccccc12)Cc1cccc2ccccc12 (some centres undefined),29 nM,44 nM,5.63,
CCC(C)CNC(=O)C[C@H](O)C(CC(C)C)NC(=O)C(CCCn1cccc1)NC(=O)C(Cc1cccc2ccccc12)Cc1cccc2ccccc12 (some centres undefined),540 nM,390 nM,7.09,
CC(=O)NCC#CCC(NC(=O)C(Cc1ccccc1)NS(=O)(=O)N1CCOCC1)C(=O)NC(CC1CCCCC1)[C@@H](O)CC(=O)N1CCOC(CCN)C1 (some centres undefined),,0.5 nM,2.12,
CCC(C)CNC(=O)C[C@H](O)C(CC(C)C)NC(=O)C(CCNC(C)=O)NC(=O)C(Cc1cccc2ccccc12)Cc1cccc2ccccc12 (some centres undefined),> 10000 nM,4150 nM,4.4,
CNC(=S)NCC#CCC(NC(=O)C(Cc1cccc2ccccc12)Cc1cccc2ccccc12)C(=O)NC(CC1CCCCC1)[C@@H](O)CC(=O)N1CCOC(CCN)C1 (some centres undefined),,48 nM,5.46,
C/N=C(\S)NCC#CCC(NC(=O)C(Cc1ccccc1)NS(=O)(=O)N1CCOCC1)C(=O)NC(CC1CCCCC1)[C@@H](O)CC(=O)N1CCOC(CCN)C1 (some centres undefined),,3.3 nM,2.9,
CCC(C)CNC(=O)C[C@H](O)C(CC(C)C)NC(=O)C(C/C=C\CNC(C)=O)NC(=O)C(Cc1cccc2ccccc12)Cc1cccc2ccccc12 (some centres undefined),,100 nM,5.56,
N=C(NCC#CCC(NC(=O)C(Cc1cccc2ccccc12)Cc1cccc2ccccc12)C(=O)NC(CC1CCCCC1)[C@@H](O)CC(=O)N1CCOC(CCN)C1)N[N+](=O)[O-] (some centres undefined),,12 nM,,4.73
CC(C)CC(NC(=O)C(CCCCNC(=O)OCc1ccccc1)NC(=O)C(Cc1ccccc1)NS(=O)(=O)N1CCOCC1)C(=O)C(F)(F)C(=O)N1CCOC(CCN)C1 (centres undefined),,3.3 nM,2.32,
CC(C)CC(NC(=O)C(CCCC/N=C(/N)N[N+](=O)[O-])NC(=O)C(CC(=O)N1CCOCC1)Cc1cccc2ccccc12)[C@@H](O)CC(=O)N1CCOC(CCN)C1 (some centres undefined),,395 nM,,1.95
CS/C(=N\CCCCC(NC(=O)C(CC(=O)N1CCOCC1)Cc1cccc2ccccc12)C(=O)NC(CC(C)C)[C@@H](O)CC(=O)N1CCOC(CCN)C1)NC#N (some centres undefined),,350 nM,1.68,
CCC(C)CNC(=O)C[C@H](O)C(CC(C)C)NC(=O)C(CC#CCNC(C)=O)NC(=O)C(Cc1cccc2ccccc12)Cc1cccc2ccccc12 (stereo in doubt; 55b),29 nM,41 nM,,5.06
NCCC1CN(C(=O)C[C@H](O)C(CC2CCCCC2)NC(=O)C(CC#CCNC=O)NC(=O)C(Cc2cccc3ccccc23)Cc2cccc3ccccc23)CCO1 (some centres undefined),,8.7 nM,5.44,
CCC(C)CNC(=O)C[C@H](O)C(CC(C)C)NC(=O)C(CCCCNC(C)=O)NC(=O)C(Cc1cccc2ccccc12)Cc1cccc2ccccc12 (some centres undefined),6.2 nM,36 nM,4.38,
CNC(=S)NCCCCC(NC(=O)C(Cc1ccccc1)S(=O)(=O)C(C)(C)C)C(=O)NC(CC1CCCCC1)[C@@H](O)CC(=O)N1CCOC(CCN)C1 (some centres undefined),,27 nM,2.64,
CCC(C)CNC(=O)C[C@H](O)C(CC(C)C)NC(=O)C(CCCCn1cccc1)NC(=O)C(Cc1cccc2ccccc12)Cc1cccc2ccccc12 (some centres undefined),87 nM,144 nM,7.21,

SMILES,IC50 (Renin [1]),IC50 (Renin [2]),"logD ([3]; pH 7.4, logD)",logD ([3]; pH 7.4)
CCC(C)CNC(=O)C[C@H](O)C(CC(C)C)NC(=O)C(CCCCN)NC(=O)C(Cc1cccc2ccccc12)Cc1cccc2ccccc12 (some centres undefined),2580 nM,3490 nM,5.25,
NCCC1CN(C(=O)C[C@H](O)C(CC2CCCCC2)NC(=O)C(Cc2c[nH]cn2)NC(=O)C(Cc2ccccc2)NS(=O)(=O)N2CCOCC2)CCO1 (some centres undefined),5.4 nM,5 nM,2.25,
CCC(C)CNC(=O)C[C@H](O)C(CC(C)C)NC(=O)C(CCCCCNC(=S)NC)NC(=O)C(Cc1cccc2ccccc12)Cc1cccc2ccccc12 (some centres undefined),40 nM,39 nM,5.41,
CCC(C)CNC(=O)C[C@H](O)C(CC(C)C)NC(=O)C(CCCCCCN=C(S)NC)NC(=O)C(Cc1cccc2ccccc12)Cc1cccc2ccccc12 (some centres undefined),48 nM,44 nM,5.64,
C/N=C(\S)NCCCCC(NC(=O)C(CC(=O)N1CCOCC1)Cc1cccc2ccccc12)C(=O)NC(CC1CCCCC1)[C@@H](O)CC(=O)N1CCOC(CCN)C1 (some centres undefined),20 nM,36 nM,1.68,
CC(C)CC(NC(=O)C[C@H](O)C(CC(C)C)NC(=O)C(CCCCNC(=N)N[N+](=O)[O-])NC(=O)C(Cc1cccc2ccccc12)Cc1cccc2ccccc12)C(=O)NCc1ccccc1 (some centres undefined),15 nM,49 nM,,5.51
CCC(C)CNC(=O)C[C@H](O)C(CC(C)C)NC(=O)C(CCCCNC(N)=O)NC(=O)C(Cc1cccc2ccccc12)Cc1cccc2ccccc12 (some centres undefined),50 nM,89 nM,5.31,
CS/C(=N\CCCCC(NC(=O)C(Cc1cccc2ccccc12)Cc1cccc2ccccc12)C(=O)NC(CC(C)C)[C@@H](O)CC(=O)N1CCOC(CCN)C1)NC#N (some centres undefined),,90 nM,4.67,
CNC(=S)NCCCCC(NC(=O)C(Cc1cccc2ccccc12)Cc1cccc2ccccc12)C(=O)NC(CC(C)C)[C@@H](O)C(F)(F)C(=O)N1CCOC(CCN)C1 (some centres undefined),,350 nM,5.5,
CC(C)CC(NC(=O)C[C@H](O)C(CC(C)C)NC(=O)C(CCCCNC(=O)OCc1ccccc1)NC(=O)C(Cc1cccc2ccccc12)Cc1cccc2ccccc12)C(=O)NCc1ccccc1 (some centres undefined),2900 nM,8000 nM,7.69,
CCC(C)CNC(=O)C[C@H](O)C(CC(C)C)NC(=O)C(C/C=C/C/N=C(/S)NC)NC(=O)C(Cc1cccc2ccccc12)Cc1cccc2ccccc12 (some centres undefined),41 nM,26 nM,5.23,
CC(C)CC(NC(=O)C(CCCC/N=C(/N)N[N+](=O)[O-])NC(=O)C(Cc1cccc2ccccc12)Cc1cccc2ccccc12)[C@@H](O)CC(=O)N1CCOC(CCN)C1 (some centres undefined),45 nM,40 nM,,4.09
CCC(C)CNC(=O)C[C@H](O)C(CC(C)C)NC(=O)C(CC#CCNC(=O)OCc1ccccc1)NC(=O)C(Cc1cccc2ccccc12)Cc1cccc2ccccc12 (some centres undefined),150 nM,248 nM,7.37,
CNC(=S)NCCCCC(NC(=O)C(Cc1cccc2ccccc12)Cc1cccc2ccccc12)C(=O)NC(CC(C)C)[C@@H](O)CC(=O)N(C)OC (some centres undefined),,10600 nM,4.83,
CCC(C)CNC(=O)C[C@H](O)C(CC(C)C)NC(=O)C(CCCCNC(=NC#N)SC)NC(=O)C(Cc1cccc2ccccc12)Cc1cccc2ccccc12 (some centres undefined),19 nM,41 nM,5.51,
CC(C)(C)OC(=O)NCC#CCC(NC(=O)C(Cc1ccccc1)NS(=O)(=O)N1CCOCC1)C(=O)NC(CC1CCCCC1)[C@@H](O)CC(=O)N1CCOC(CCN)C1 (stereo in doubt; 61a),,11 nM,,3.96
CCC(C)CNC(=O)C[C@H](O)C(CC(C)C)NC(=O)C(CCCCNC(=S)Nc1ccccc1)NC(=O)C(Cc1cccc2ccccc12)Cc1cccc2ccccc12 (some centres undefined),58 nM,138 nM,6.6,
CCC(C)CNC(=O)C[C@H](O)C(CC(C)C)NC(=O)C(CCNC(=S)NC)NC(=O)C(Cc1cccc2ccccc12)Cc1cccc2ccccc12 (some centres undefined),9350 nM,2490 nM,5.7,
